Measured values: ChEMBL document CHEMBL1158358, “Synthesis, antimicrobial and cytotoxic activities of some 5-arylidene-4-thioxo-thiazolidine-2-ones” (Eur J Med Chem, 2009)
≈ marks a conversion by molar mass, not a printed value.

Tests used:
Assay type in all cases: functional
Staphylococcus aureus [1] = assay: Antimicrobial activity against Staphylococcus aureus UFPEDA 01 after 20 hrs by twofold serial dilution technique; settings: UFPEDA 01, 20 h
In short: (§1)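 Twofold serial dilution MIC in agar plates against Gram-positive strains and multidrug-resistant clinical isolates. Inoculum applied was 10⁵ CFU/plate. Plates with culture medium plus DMSO served as negative control. MIC was read after incubation at 35 °C for 20 h.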

Bacillus subtilis [2] = assay: Antimicrobial activity against Bacillus subtilis UFPEDA 16 after 20 hrs by twofold serial dilution technique; settings: UFPEDA 16, 20 h
In short: (§2)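 MIC was determined by twofold serial dilution. Bacteria were tested in plates at 10⁵ CFU/plate and read after 20 h. C. albicans was tested in tubes at 10³ CFU/tube and read after 48 h. All incubations were at 35 °C. Medium plus DMSO served as the negative control.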

Micrococcus luteus [3] = assay: Antimicrobial activity against Micrococcus luteus UFPEDA 06 after 20 hrs by twofold serial dilution technique; settings: UFPEDA 06, 20 h; in short: as §2
Enterococcus faecalis [4] = assay: Antimicrobial activity against Enterococcus faecalis UFPEDA 138 after 20 hrs by twofold serial dilution technique; settings: UFPEDA 138, 20 h; in short: as §2
[5] = test system: Mycolicibacterium smegmatis; assay: Antimicrobial activity against Mycobacterium smegmatis UFPEDA 71 after 20 hrs by twofold serial dilution technique; settings: UFPEDA 71, 20 h; in short: as §2
Candida albicans [6] = assay: Antimicrobial activity against Candida albicans UFPEDA 1007 after 48 hrs by twofold serial dilution technique; settings: UFPEDA 1007, 48 h; in short: as §2
Staphylococcus aureus [7] = assay: Antimicrobial activity against multidrug-resistant Staphylococcus aureus H.C. 20981 isolate after 20 hrs by twofold serial dilution technique; settings: H.C. 20981, 20 h; in short: as §1
Staphylococcus aureus [8] = assay: Antimicrobial activity against multidrug-resistant Staphylococcus aureus H.C. 21141 isolate after 20 hrs by twofold serial dilution technique; settings: H.C. 21141, 20 h; in short: as §1
Staphylococcus aureus [9] = assay: Antimicrobial activity against multidrug-resistant Staphylococcus aureus H.C. 21036 isolate after 20 hrs by twofold serial dilution technique; settings: H.C. 21036, 20 h; in short: as §1
Staphylococcus aureus [10] = assay: Antimicrobial activity against multidrug-resistant Staphylococcus aureus H.C. 20489 isolate after 20 hrs by twofold serial dilution technique; settings: H.C. 20489, 20 h; in short: as §1
Staphylococcus aureus [11] = assay: Antimicrobial activity against multidrug-resistant Staphylococcus aureus H.C. 20794 isolate after 20 hrs by twofold serial dilution technique; settings: H.C. 20794, 20 h; in short: as §1
Staphylococcus aureus [12] = assay: Antimicrobial activity against multidrug-resistant Staphylococcus aureus H.C. 20905 isolate after 20 hrs by twofold serial dilution technique; settings: H.C. 20905, 20 h; in short: as §1
Enterococcus faecalis [13] = assay: Antimicrobial activity against multidrug-resistant Enterococcus faecalis H.C. 21752 isolate after 20 hrs by twofold serial dilution technique; settings: H.C. 21752, 20 h; in short: as §1
Enterococcus faecalis [14] = assay: Antimicrobial activity against multidrug-resistant Enterococcus faecalis H.C. 21944 isolate after 20 hrs by twofold serial dilution technique; settings: H.C. 21944, 20 h; in short: as §1
Enterococcus faecalis [15] = assay: Antimicrobial activity against multidrug-resistant Enterococcus faecalis H.C. 24708 isolate after 20 hrs by twofold serial dilution technique; settings: H.C. 24708, 20 h; in short: as §1
Enterococcus faecalis [16] = assay: Antimicrobial activity against multidrug-resistant Enterococcus faecalis H.C. 24962 isolate after 20 hrs by twofold serial dilution technique; settings: H.C. 24962, 20 h; in short: as §1
Staphylococcus [17] = assay: Antimicrobial activity against coagulase-negative Staphylococcus H.A.M. 278 isolate after 20 hrs by twofold serial dilution technique; settings: H.A.M. 278, 20 h; in short: as §2
Staphylococcus [18] = assay: Antimicrobial activity against coagulase-negative Staphylococcus H.A.M. 338 isolate after 20 hrs by twofold serial dilution technique; settings: H.A.M. 338, 20 h; in short: as §2
NCI-H292 [19] = assay: Cytotoxicity against human NCI-H292 cells at 10 ug/mL after 72 hrs by MTT assay; settings: NCI-H292, 72 h, read-out: GI
In short: (§3)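 MTT antiproliferative assay. Cells were diluted to 10⁵ cells/mL in 96-well plates and preincubated for 24 h at 37 °C in humid 5% CO₂. Compounds or vincristine (reference) were then added. Formazan was dissolved and OD read at 540 nm, compared with medium-only control cells. Run in triplicate.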

NCI-H292 [20] = assay: Cytotoxicity against human NCI-H292 cells at 5 ug/mL after 72 hrs by MTT assay; settings: NCI-H292, 72 h, read-out: GI; in short: as §3
NCI-H292 [21] = assay: Cytotoxicity against human NCI-H292 cells at 2.5 ug/mL after 72 hrs by MTT assay; settings: NCI-H292, 72 h, read-out: GI; in short: as §3
NCI-H292 [22] = assay: Cytotoxicity against human NCI-H292 cells at 1.25 ug/mL after 72 hrs by MTT assay; settings: NCI-H292, 72 h, read-out: GI; in short: as §3
HEp-2 [23] = assay: Cytotoxicity against human Hep2 cells at 10 ug/mL after 72 hrs by MTT assay; settings: HEp-2, 72 h, read-out: GI; in short: as §3
HEp-2 [24] = assay: Cytotoxicity against human Hep2 cells at 5 ug/mL after 72 hrs by MTT assay; settings: HEp-2, 72 h, read-out: GI; in short: as §3
HEp-2 [25] = assay: Cytotoxicity against human Hep2 cells at 2.5 ug/mL after 72 hrs by MTT assay; settings: HEp-2, 72 h, read-out: GI; in short: as §3
HEp-2 [26] = assay: Cytotoxicity against human Hep2 cells at 1.25 ug/mL after 72 hrs by MTT assay; settings: HEp-2, 72 h, read-out: GI; in short: as §3
Serratia marcescens = assay: Antimicrobial activity against Serratia marcescens UFPEDA 398 at 300 ug/disk after 24 hrs by disk diffusion method; settings: UFPEDA 398, 24 h, read-out: IZ
In short: (§4)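 Preliminary screen by disk diffusion. Paper disks (6 mm) holding 300 µg of compound were placed on agar plates inoculated with a standardized microbial suspension. DMSO-only disks served as negative controls. A mean inhibition zone below 7 mm was scored as no sensitivity. Values are means, n = 3.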

Escherichia coli = assay: Antimicrobial activity against Escherichia coli UFPEDA 224 at 300 ug/disk after 24 hrs by disk diffusion method; settings: UFPEDA 224, 24 h, read-out: IZ; in short: as §4
Staphylococcus aureus [27] = assay: Antimicrobial activity against Staphylococcus aureus UFPEDA 01 at 300 ug/disk after 24 hrs by disk diffusion method; settings: UFPEDA 01, 24 h, read-out: IZ; in short: as §4
Bacillus subtilis [28] = assay: Antimicrobial activity against Bacillus subtilis UFPEDA 16 at 300 ug/disk after 24 hrs by disk diffusion method; settings: UFPEDA 16, 24 h, read-out: IZ; in short: as §4
Micrococcus luteus [29] = assay: Antimicrobial activity against Micrococcus luteus UFPEDA 06 at 300 ug/disk after 24 hrs by disk diffusion method; settings: UFPEDA 06, 24 h, read-out: IZ; in short: as §4
Enterococcus faecalis [30] = assay: Antimicrobial activity against Enterococcus faecalis UFPEDA 138 at 300 ug/disk after 24 hrs by disk diffusion method; settings: UFPEDA 138, 24 h, read-out: IZ; in short: as §4
Pseudomonas aeruginosa = assay: Antimicrobial activity against Pseudomonas aeruginosa UFPEDA 39 at 300 ug/disk after 24 hrs by disk diffusion method; settings: UFPEDA 39, 24 h, read-out: IZ; in short: as §4
[31] = test system: Mycolicibacterium smegmatis; assay: Antimicrobial activity against Mycobacterium smegmatis UFPEDA 71 at 300 ug/disk after 24 hrs by disk diffusion method; settings: UFPEDA 71, 24 h, read-out: IZ; in short: as §4
Candida albicans [32] = assay: Antimicrobial activity against Candida albicans UFPEDA 1007 at 300 ug/disk after 48 hrs by disk diffusion method; settings: UFPEDA 1007, 48 h, read-out: IZ; in short: as §4

SMILES | MIC (Staphylococcus aureus [1]) | MIC (Bacillus subtilis [2]) | MIC (Micrococcus luteus [3]) | MIC (Enterococcus faecalis [4]) | MIC [5] | MIC (Candida albicans [6]) | MIC (Staphylococcus aureus [7]) | MIC (Staphylococcus aureus [8]) | MIC (Staphylococcus aureus [9]) | MIC (Staphylococcus aureus [10]) | MIC (Staphylococcus aureus [11]) | MIC (Staphylococcus aureus [12]) | MIC (Enterococcus faecalis [13]) | MIC (Enterococcus faecalis [14]) | MIC (Enterococcus faecalis [15]) | MIC (Enterococcus faecalis [16]) | MIC (Staphylococcus [17]) | MIC (Staphylococcus [18]) | zone of inhibition at 300 µg/disc (Serratia marcescens) | zone of inhibition at 300 µg/disc (Escherichia coli) | further results
O=C1NC(=S)/C(=C/c2ccc(F)cc2)S1 | 4 µg/mL (≈ 16.7 µM) | 16 µg/mL (≈ 66.9 µM) | 16 µg/mL (≈ 66.9 µM) | 32 µg/mL (≈ 134 µM) | 16 µg/mL (≈ 66.9 µM) | 32 µg/mL (≈ 134 µM) | 4 µg/mL (≈ 16.7 µM) | 32 µg/mL (≈ 134 µM) | 2 µg/mL (≈ 8.36 µM) | 2 µg/mL (≈ 8.36 µM) | 2 µg/mL (≈ 8.36 µM) | 2 µg/mL (≈ 8.36 µM) | 32 µg/mL (≈ 134 µM) | 32 µg/mL (≈ 134 µM) | 16 µg/mL (≈ 66.9 µM) | 16 µg/mL (≈ 66.9 µM) | 32 µg/mL (≈ 134 µM) | 32 µg/mL (≈ 134 µM) | < 7 mm | < 7 mm | inhibition of growth at 10 µg/mL (NCI-H292 [19]): 38%; inhibition of growth at 5 µg/mL (NCI-H292 [20]): 31.6%; inhibition of growth at 2.5 µg/mL (NCI-H292 [21]): 17.5%; inhibition of growth at 1.25 µg/mL (NCI-H292 [22]): 7.32%; inhibition of growth at 10 µg/mL (HEp-2 [23]): 30.1%; inhibition of growth at 5 µg/mL (HEp-2 [24]): 20.6%; inhibition of growth at 2.5 µg/mL (HEp-2 [25]): -4.51%; inhibition of growth at 1.25 µg/mL (HEp-2 [26]): -10.8%; zone of inhibition at 300 µg/disc (Staphylococcus aureus [27]): 29 mm; zone of inhibition at 300 µg/disc (Bacillus subtilis [28]): 26 mm; zone of inhibition at 300 µg/disc (Micrococcus luteus [29]): 29 mm; zone of inhibition at 300 µg/disc (Enterococcus faecalis [30]): 24 mm; zone of inhibition at 300 µg/disc (Pseudomonas aeruginosa): < 7 mm; zone of inhibition at 300 µg/disc [31]: 25 mm; zone of inhibition at 300 µg/disc (Candida albicans [32]): 17 mm
O=C1NC(=S)CS1 | 8 µg/mL (≈ 60.1 µM) | 4 µg/mL (≈ 30 µM) | 4 µg/mL (≈ 30 µM) | 64 µg/mL (≈ 480 µM) | 32 µg/mL (≈ 240 µM) | 8 µg/mL (≈ 60.1 µM) | 32 µg/mL (≈ 240 µM) | 32 µg/mL (≈ 240 µM) | 32 µg/mL (≈ 240 µM) | 64 µg/mL (≈ 480 µM) | 32 µg/mL (≈ 240 µM) | 32 µg/mL (≈ 240 µM) | 32 µg/mL (≈ 240 µM) | 32 µg/mL (≈ 240 µM) | 32 µg/mL (≈ 240 µM) | 32 µg/mL (≈ 240 µM) | 64 µg/mL (≈ 480 µM) | 64 µg/mL (≈ 480 µM) | < 7 mm | < 7 mm | zone of inhibition at 300 µg/disc (Staphylococcus aureus [27]): 19 mm; zone of inhibition at 300 µg/disc (Bacillus subtilis [28]): 21 mm; zone of inhibition at 300 µg/disc (Micrococcus luteus [29]): 26 mm; zone of inhibition at 300 µg/disc (Enterococcus faecalis [30]): 22 mm; zone of inhibition at 300 µg/disc (Pseudomonas aeruginosa): < 7 mm; zone of inhibition at 300 µg/disc [31]: 18 mm; zone of inhibition at 300 µg/disc (Candida albicans [32]): 19 mm
O=C1NC(=S)/C(=C/c2ccc(Cl)cc2)S1 | 4 µg/mL (≈ 15.6 µM) | 16 µg/mL (≈ 62.6 µM) | 32 µg/mL (≈ 125 µM) | 32 µg/mL (≈ 125 µM) | 32 µg/mL (≈ 125 µM) | 64 µg/mL (≈ 250 µM) | 2 µg/mL (≈ 7.82 µM) | 8 µg/mL (≈ 31.3 µM) | 2 µg/mL (≈ 7.82 µM) | 2 µg/mL (≈ 7.82 µM) | 2 µg/mL (≈ 7.82 µM) | 2 µg/mL (≈ 7.82 µM) | 16 µg/mL (≈ 62.6 µM) | 16 µg/mL (≈ 62.6 µM) | 16 µg/mL (≈ 62.6 µM) | 16 µg/mL (≈ 62.6 µM) | 4 µg/mL (≈ 15.6 µM) | 4 µg/mL (≈ 15.6 µM) | < 7 mm | < 7 mm | inhibition of growth at 10 µg/mL (NCI-H292 [19]): 41.4%; inhibition of growth at 5 µg/mL (NCI-H292 [20]): 35.8%; inhibition of growth at 2.5 µg/mL (NCI-H292 [21]): 28.6%; inhibition of growth at 1.25 µg/mL (NCI-H292 [22]): 10%; inhibition of growth at 10 µg/mL (HEp-2 [23]): 22.2%; inhibition of growth at 5 µg/mL (HEp-2 [24]): 16.1%; inhibition of growth at 1.25 µg/mL (HEp-2 [26]): 0.92%; zone of inhibition at 300 µg/disc (Staphylococcus aureus [27]): 27 mm; zone of inhibition at 300 µg/disc (Bacillus subtilis [28]): 22 mm; zone of inhibition at 300 µg/disc (Micrococcus luteus [29]): 25 mm; zone of inhibition at 300 µg/disc (Enterococcus faecalis [30]): 17 mm; zone of inhibition at 300 µg/disc (Pseudomonas aeruginosa): < 7 mm; zone of inhibition at 300 µg/disc [31]: 20 mm; zone of inhibition at 300 µg/disc (Candida albicans [32]): 12 mm
